In series [1] the target is T1, wild-type IDH1/IDH2 enzyme (Saccharomyces cerevisiae, UniProt P28241+P28834).
T1 sequence (P28834 12-360): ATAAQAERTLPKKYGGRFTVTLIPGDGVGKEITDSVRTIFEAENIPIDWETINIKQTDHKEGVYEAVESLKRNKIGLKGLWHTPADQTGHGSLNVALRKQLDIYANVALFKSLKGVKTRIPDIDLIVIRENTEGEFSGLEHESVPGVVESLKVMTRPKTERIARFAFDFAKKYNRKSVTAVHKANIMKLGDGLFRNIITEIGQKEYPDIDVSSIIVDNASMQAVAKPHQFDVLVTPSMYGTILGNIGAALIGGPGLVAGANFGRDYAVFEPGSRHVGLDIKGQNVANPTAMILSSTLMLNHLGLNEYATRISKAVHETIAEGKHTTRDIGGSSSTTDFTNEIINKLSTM
T1 sequence (P28241 16-369): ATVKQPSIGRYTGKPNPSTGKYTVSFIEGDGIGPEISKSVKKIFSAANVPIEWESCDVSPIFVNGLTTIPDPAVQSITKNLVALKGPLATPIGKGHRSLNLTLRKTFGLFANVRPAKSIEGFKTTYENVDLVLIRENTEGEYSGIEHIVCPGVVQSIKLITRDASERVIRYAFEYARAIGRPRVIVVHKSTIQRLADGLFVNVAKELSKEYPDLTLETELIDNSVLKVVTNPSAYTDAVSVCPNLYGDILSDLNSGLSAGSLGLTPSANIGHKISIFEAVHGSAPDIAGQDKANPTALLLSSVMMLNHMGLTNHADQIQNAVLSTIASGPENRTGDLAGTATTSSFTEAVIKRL
In words: Ligand protection from diamide-induced inactivation. In kind it is biochemical, yeast.

The target in the next series is T2, ^-5IDH1/IDH2 enzyme (Saccharomyces cerevisiae, UniProt P28241+P28834).
T2 sequence (P28834 17-360 limits assumed): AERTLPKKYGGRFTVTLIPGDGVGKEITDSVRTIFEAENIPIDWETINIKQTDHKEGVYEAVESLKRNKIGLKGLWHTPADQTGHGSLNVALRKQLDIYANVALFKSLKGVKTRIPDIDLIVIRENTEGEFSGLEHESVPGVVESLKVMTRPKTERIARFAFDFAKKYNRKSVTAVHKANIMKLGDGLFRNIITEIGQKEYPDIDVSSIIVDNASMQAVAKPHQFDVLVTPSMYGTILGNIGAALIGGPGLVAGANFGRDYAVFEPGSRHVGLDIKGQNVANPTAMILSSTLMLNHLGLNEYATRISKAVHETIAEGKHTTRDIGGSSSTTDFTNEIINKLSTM
T2 sequence (P28241 16-369): T1 sequence (P28241 16-369)
The series is described as above. In kind it is biochemical, yeast.

Series [2] deals with IDH1^G15D/IDH2 enzyme (tetrameric) (Saccharomyces cerevisiae, UniProt P28241+P28834, G26D). In words: Diamide inhibition of catalytic activity. In kind it is biochemical, yeast.
Series [3] concerns the target ^-5IDH1^D168K/IDH2 enzyme (tetrameric) (Saccharomyces cerevisiae, UniProt P28241+P28834, D179K). The series can be described thus: Diamide inhibition of catalytic activity. In kind it is biochemical, yeast.
For series [4], the target named is ^-5IDH1^G15D/IDH2 enzyme (tetrameric) (Saccharomyces cerevisiae, UniProt P28241+P28834, G26D). In words: Diamide inhibition of catalytic activity. In kind it is biochemical, yeast.
Series [5] concerns the target ^-5IDH1/IDH2 enzyme (truncated, octameric) (Saccharomyces cerevisiae, UniProt P28241+P28834). The series can be described thus: Diamide inhibition of catalytic activity. In kind it is biochemical, yeast.
A further series deals with T3, IDH1^G15D/IDH2 enzyme (Saccharomyces cerevisiae, UniProt P28241+P28834, G26D).
T3 sequence (P28834 12-360 G26D): T1 sequence (P28834 12-360) with G15D
T3 sequence (P28241 16-369): T1 sequence (P28241 16-369)
In kind it is biochemical, yeast. As to conditions: 10 μM diamide, 2 h.

Series [6] concerns the target T4, IDH1/IDH2 enzyme (wild-type, octameric) (Saccharomyces cerevisiae, UniProt P28241+P28834).
T4 sequence (P28834 12-360): T1 sequence (P28834 12-360)
T4 sequence (P28241 16-369): T1 sequence (P28241 16-369)
The series can be described thus: Diamide inhibition of catalytic activity. In kind it is biochemical, yeast. The method in brief: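 Purified His-tagged enzyme (E. coli BL21-Gold (DE3), IPTG-induced, Ni-NTA purified) at 1 μM in 50 mM Tris-HCl pH 7.4 is held 2 h on ice with a range of diamide concentrations from a fresh water stock. Activity is then assayed (40 mM Tris-HCl pH 7.4, 1 mM D-isocitrate, 4 mM MgCl2, 0.5 mM NAD+; NADH formation, 24 °C). Untreated activity is set as 100%, and the 50% value is read from the graphs.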

Another series has as its target T5, IDH1/IDH2 enzyme (Saccharomyces cerevisiae, UniProt P28241+P28834).
T5 sequence (P28834 12-360): T1 sequence (P28834 12-360)
T5 sequence (P28241 16-369): T1 sequence (P28241 16-369)
In kind it is biochemical, yeast. As to conditions: no or low concentration (10 μM) of diamide, 2 h. The method in brief:
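Affinity-purified His-tagged enzyme (1 μM in 50 mM Tris-HCl pH 7.4) is treated 2 h on ice with 0 or 10 μM diamide. Then 3.5 μg samples are run on […] and stained with Coomassie blue to see the IDH2 Cys-150 disulfide band.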

The series “cross-linking” concerns the molecule itself. In words: cross-linking.
Series [7] concerns Yeast NAD+-specific isocitrate dehydrogenase (IDH). In words: Kinetic analyses: isocitrate saturation velocity curves of purified IDH enzymes. In kind it is biochemical. The method in brief: (§1)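 His-tagged IDH purified by Ni2+-NTA, stored at −20 °C in elution buffer with 20% glycerol, quantified by A280. Assays at 24 °C used 40 mM Tris-HCl pH 7.4, 4 mM MgCl2 and 0.5 mM NAD+. D-isocitrate was varied 0–5 mM, with or without 100 μM AMP, and NADH formation was followed. Apparent S0.5 and Hill coefficients came from saturation curves, Vmax as maximum velocity per mg, over two independent experiments.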

Series [8] concerns the target T6, Yeast NAD+-specific isocitrate dehydrogenase (IDH) (Saccharomyces cerevisiae, UniProt P28241+P28834).
T6 sequence (P28834 12-360): T1 sequence (P28834 12-360)
T6 sequence (P28241 16-369): T1 sequence (P28241 16-369)
Described as above. Conditions: 100 μM AMP. In kind it is biochemical. The method in brief: as §1

Where [9] appears, read: 2 h, read-out: reduction in activity.

Residue numbers refer to the chain shown, from its start. Several values for one entry are separate records, joined by “and”; a condition that tells them apart may be missing. Equal entries are not always repeated. Marks after values point to notes of the source that are not given here.

As usually defined, the IC50 is the midpoint of a concentration-inhibition curve. Low readings indicate higher potency, high ones lower potency.

Sequence of IDH1^G15D/IDH2 enzyme (tetrameric) (P28834 12-360 G26D, one chain of several): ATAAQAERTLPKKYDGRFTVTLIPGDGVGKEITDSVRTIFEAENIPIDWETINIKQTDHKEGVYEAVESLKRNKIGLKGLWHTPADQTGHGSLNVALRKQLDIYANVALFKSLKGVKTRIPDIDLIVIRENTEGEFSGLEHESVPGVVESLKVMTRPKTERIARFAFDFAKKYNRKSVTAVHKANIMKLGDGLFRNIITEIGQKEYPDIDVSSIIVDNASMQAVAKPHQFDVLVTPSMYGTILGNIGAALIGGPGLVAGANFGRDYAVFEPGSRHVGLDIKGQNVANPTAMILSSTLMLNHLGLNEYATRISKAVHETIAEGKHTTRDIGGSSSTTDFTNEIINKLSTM
Sequence of ^-5IDH1^G15D/IDH2 enzyme (tetrameric) (P28834 17-360 G26D, one chain of several): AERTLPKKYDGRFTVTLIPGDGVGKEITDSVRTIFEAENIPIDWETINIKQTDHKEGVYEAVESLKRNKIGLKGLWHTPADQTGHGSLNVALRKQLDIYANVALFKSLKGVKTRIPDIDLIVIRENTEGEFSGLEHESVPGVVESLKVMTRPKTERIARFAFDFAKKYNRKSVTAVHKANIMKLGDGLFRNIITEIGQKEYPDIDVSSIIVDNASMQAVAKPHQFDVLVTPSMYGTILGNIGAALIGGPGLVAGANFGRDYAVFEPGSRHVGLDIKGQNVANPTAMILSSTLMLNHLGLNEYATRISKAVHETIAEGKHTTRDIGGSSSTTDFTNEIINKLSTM
Sequence of ^-5IDH1^D168K/IDH2 enzyme (tetrameric) (P28834 17-360 D179K, one chain of several): as the sequence (P28834 17-360 G26D, one chain of several) above, with D10G, D163K counted along it

Regarding `O=C(O)CC(O)(CC(=O)O)C(=O)O` [citrate], the “effect of citrate preincubation on diamide inhibition” value in [1] (100 mM citrate, 4 mM MgCl2, 100 μM AMP for 15 min before 0.5 mM diamide) was “no inhibition by diamide was observed”; at ^-5IDH1/IDH2 enzyme (increasing citrate (0 to 100 mM), 4 mM MgCl2, 100 μM AMP before 0.16 mM diamide), “essentially no effect”.

Turning to `CN(C)C(=O)/N=N/C(=O)N(C)C` [diamide], the IC50 in series [2] amounted to 6.5 µM; in series [3] it was 13 µM; in series [4], 7.5 µM; in [5], 160 µM; in series [6], 500 µM. The inhibition at 500 µM in series [1] (setting [9]) amounted to 63%. Besides, at ^-5IDH1/IDH2 enzyme (setting [9]), the inhibition at 160 µM was 43%. For the same molecule, the “increase in sensitivity to diamide relative to the IDH1/IDH2 enzyme” value in series [5] (^-5IDH1/IDH2 vs IDH1/IDH2, 120 min) was ~ 3 fold and 3 fold. The “formation of IDH2 Cys-150 disulfide bond” value on IDH1^G15D/IDH2 enzyme is listed as “most of the IDH2 subunit is present as the disulfide bond form”; at IDH1/IDH2 enzyme, “no formation of this bond”.

B1: IDH2 subunit (natural protein, yeast)
chain: T1 sequence (P28241 16-369)
In the case of B1, the binding result in “cross-linking” is “binds”.

B2: IDH1/IDH2: wild-type yeast NAD+-specific isocitrate dehydrogenase, octamer of IDH1 and IDH2 subunits, histidine tag on IDH1 (protein)
chain 1: T1 sequence (P28834 12-360)
chain 2: T1 sequence (P28241 16-369)
modifications: left off: histidine tag, C-terminal, kept
On to B2, for which the “Hill coef. with respect to isocitrate, − AMP” value in series [7] (absence of AMP) was 3.1. For the same molecule, the “Vmax (apparent), + AMP” value in series [7] (isocitrate velocity saturation curve, presence of 100 μM AMP) was 32.3/32.3 (±0.7/0.4) ^b units/mg. For the same molecule, the “Hill coef. with respect to isocitrate, + AMP” value in [7] (presence of 100 μM AMP) is 3.5. The “increase in the apparent affinity for isocitrate in the presence of AMP” value in [8] was ~ 5 fold.

The record behind these values is PMC3137751 (Biochemistry, 2010).
